pIC50, pKi: −log10 of the molar value.
How the values were obtained:
[1] = target: T1, Muscarinic acetylcholine receptor M5 (Homo sapiens, UniProt P08912); test: Displacement of [3H]-NMS from human muscarinic M5 receptor expressed in CHO-K9 cells after 3 hrs by microbeta2 scintillation counting method; type: cell-based
T1 sequence (P08912 whole entry): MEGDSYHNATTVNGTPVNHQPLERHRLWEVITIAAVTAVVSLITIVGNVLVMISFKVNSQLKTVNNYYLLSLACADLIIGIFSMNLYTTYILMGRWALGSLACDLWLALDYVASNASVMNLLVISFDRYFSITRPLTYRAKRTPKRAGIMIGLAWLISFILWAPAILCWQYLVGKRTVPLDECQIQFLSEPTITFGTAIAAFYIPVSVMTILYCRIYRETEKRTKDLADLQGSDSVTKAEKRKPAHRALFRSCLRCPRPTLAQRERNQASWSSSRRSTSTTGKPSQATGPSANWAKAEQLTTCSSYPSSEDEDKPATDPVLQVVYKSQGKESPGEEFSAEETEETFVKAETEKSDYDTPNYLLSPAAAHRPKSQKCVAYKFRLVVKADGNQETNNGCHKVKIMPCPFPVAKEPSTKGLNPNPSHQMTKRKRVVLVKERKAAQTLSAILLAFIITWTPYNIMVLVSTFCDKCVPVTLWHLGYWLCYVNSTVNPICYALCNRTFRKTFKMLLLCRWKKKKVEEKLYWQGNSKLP
Summary of the method: (§1)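 [3H]NMS competition binding on intact CHO-hMxR cells in L15 medium with 1% BSA, 3 h at 22 ± 1 °C with gentle shaking. [3H]NMS was 0.2 nM (M1, M2, M3), 0.1 nM (M4) or 0.3 nM (M5). […] Cells were lysed in urea/acetic acid/Triton and counted by liquid scintillation. Ki from Cheng-Prusoff. Triplicates, ≥3 experiments.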

[2] = Stability of the compound in human plasma used as 1:2 ratio of plasma to pH 7.4 PBS assessed as intact compound at 100 uM incubated for 6 hr […]; type: ADME, cell-free; conditions: plasma diluted with PBS (1:2), read-out: Stability
[3] = target: Muscarinic acetylcholine receptors; M2 & M3 (Homo sapiens) (UniProt P20309+P08172); test: Selectivity ratio of Ki for human muscarinic M3 receptor expressed in CHO-K9 cells to Ki for human muscarinic M2 receptor expressed in CHO-K9 cells; type: cell-based
Summary of the method: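 Ratio of mean Ki values. Each Ki came from an individual [3H]NMS competition experiment at the given CHO-hMxR subtype, converting IC50 to Ki by Cheng-Prusoff before averaging.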

[4] = target: T2, Muscarinic acetylcholine receptor M2 (Homo sapiens, UniProt P08172); test: (§2) Antagonist activity at human muscarinic M2 receptor expressed in HEK293 cells co-expressing HA-Galphaq/i5 assessed as inhibition of carbachol-induced IP1 accumulation pre-incubated for 30 mins followed by carbachol addition and measured after 1 hr by HTRF assay; type: functional, cell-based
T2 sequence (P08172 whole entry): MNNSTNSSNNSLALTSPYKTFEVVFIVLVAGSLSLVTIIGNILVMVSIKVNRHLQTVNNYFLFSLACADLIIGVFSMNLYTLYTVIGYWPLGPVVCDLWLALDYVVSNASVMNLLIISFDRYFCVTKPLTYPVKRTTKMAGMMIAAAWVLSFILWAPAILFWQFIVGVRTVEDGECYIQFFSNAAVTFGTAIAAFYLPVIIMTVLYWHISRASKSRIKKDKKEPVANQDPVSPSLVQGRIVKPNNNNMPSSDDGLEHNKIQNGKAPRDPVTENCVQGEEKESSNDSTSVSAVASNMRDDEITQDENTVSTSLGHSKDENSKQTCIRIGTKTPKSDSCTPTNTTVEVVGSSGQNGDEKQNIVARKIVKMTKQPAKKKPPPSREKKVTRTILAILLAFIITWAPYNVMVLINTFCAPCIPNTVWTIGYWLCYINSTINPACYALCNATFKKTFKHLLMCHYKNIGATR
Summary of the method: (§3)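 HEK-293 cells transiently cotransfected (receptor plus HA-tagged Gαqi5), detached after 1 day and seeded at 10,000 cells/well for 24 h at 37 °C. Duplicates.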

[5] = target: T3, Muscarinic acetylcholine receptor M2 (Homo sapiens) (UniProt P08172); test: as §2; type: functional, cell-based; summary of the method: as §3
T3 sequence (whole entry): T2 sequence (P08172 whole entry)

[6] = target: T2, Muscarinic acetylcholine receptor M2; test: Competitive displacement of [3H]-NMS from human muscarinic M2 receptor expressed in CHO-K9 cells using 2 nM [3H]-NMS after 3 hrs by microbeta2 scintillation counting method; type: cell-based
Summary of the method: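 Intact CHO-hM2R cells incubated at 22 °C with a high [3H]NMS concentration (2 nM). […] Curves were fitted by four-parameter logistic fits. Mean ± SEM from ≥4 experiments in triplicate.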

[7] = target: Muscarinic acetylcholine receptor M3 (Homo sapiens, UniProt P20309); test: Displacement of [3H]-NMS from human muscarinic M3 receptor expressed in CHO-K9 cells after 3 hrs by microbeta2 scintillation counting method; type: cell-based; summary of the method: as §1
Chain of Muscarinic acetylcholine receptor M3 (P20309 whole entry): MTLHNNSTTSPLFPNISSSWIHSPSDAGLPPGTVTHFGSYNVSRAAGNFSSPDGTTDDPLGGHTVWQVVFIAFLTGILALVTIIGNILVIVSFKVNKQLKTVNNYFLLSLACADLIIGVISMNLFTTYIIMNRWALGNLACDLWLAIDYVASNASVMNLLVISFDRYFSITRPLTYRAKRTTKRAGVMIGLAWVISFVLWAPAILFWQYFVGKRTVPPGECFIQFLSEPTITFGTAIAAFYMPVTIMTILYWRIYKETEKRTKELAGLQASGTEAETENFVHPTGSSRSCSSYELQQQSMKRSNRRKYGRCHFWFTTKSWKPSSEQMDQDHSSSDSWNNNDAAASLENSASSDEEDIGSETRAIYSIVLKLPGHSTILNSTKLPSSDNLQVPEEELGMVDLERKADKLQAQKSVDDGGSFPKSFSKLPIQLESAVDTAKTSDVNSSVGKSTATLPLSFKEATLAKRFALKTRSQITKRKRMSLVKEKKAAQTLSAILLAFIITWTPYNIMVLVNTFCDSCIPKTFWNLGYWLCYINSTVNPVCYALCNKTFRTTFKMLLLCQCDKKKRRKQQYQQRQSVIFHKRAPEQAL

pKi [1] | remaining at 6 h, 100 µM [2] [%] | Ratio Ki [3] | pIC50 [4] | inhibition [5] | pIC50 [6] | pKi [6] | pKi [7] | SMILES
6.37 | > 99 | 6500 | 7.03 | Dose-dependent effect | 7.38 | 8.69 | 5.17 | CC(=O)N[C@@H](CCCCN)C(=O)N[C@@H](CCCNC(=N)N)C(=O)NCCCCC1CCN(CC(=O)N2c3ccccc3NC(=O)c3ccccc32)CC1
6.53 | > 99 | 1800 | 7.98 | Dose-dependent effect | 8.75 | 10.10 | 6.96 | CC(=O)N[C@@H](CCCCN)C(=O)N[C@@H](C)C(=O)N[C@@H](CCCNC(=N)N)C(=O)NCCN1CCN(CCCCC2CCN(CC(=O)N3c4ccccc4NC(=O)c4ccccc43)CC2)CC1
